Consider 38 compounds from ChEMBL document CHEMBL1156157, “1,7-Disubstituted oxyindoles are potent and selective EP(3) receptor antagonists” (Bioorg Med Chem Lett, 2010).

Each structure is given as a SMILES string.

Data set [1] deals with T1, Prostaglandin E2 receptor EP3 subtype (Homo sapiens, UniProt P43115).
T1 sequence (P43115 whole entry): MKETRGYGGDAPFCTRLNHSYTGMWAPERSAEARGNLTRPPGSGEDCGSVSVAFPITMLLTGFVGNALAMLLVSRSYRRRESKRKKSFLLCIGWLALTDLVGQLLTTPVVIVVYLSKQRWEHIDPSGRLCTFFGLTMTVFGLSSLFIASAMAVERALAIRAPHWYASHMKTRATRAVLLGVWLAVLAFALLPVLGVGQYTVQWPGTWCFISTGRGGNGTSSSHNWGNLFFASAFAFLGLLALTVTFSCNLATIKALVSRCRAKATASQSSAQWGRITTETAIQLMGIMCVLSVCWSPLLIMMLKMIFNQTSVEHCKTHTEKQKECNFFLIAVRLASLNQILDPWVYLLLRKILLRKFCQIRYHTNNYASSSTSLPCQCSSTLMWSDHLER
Description: Displacement of [3H]PGE2 from human EP3 receptor in presence of 10% human serum. Background: Displacement assays read how much labelled ligand stays bound in the presence of the test substance.

A short description of data set [2]: Metabolic stability in human liver microsomes assessed as parent compound remaining after 30 mins. It is filed as ADME, Microsome. The settings on record: read-out: Stability. The procedure, abridged: (§1)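 Compounds incubated with liver microsomes from human, rat, mouse, dog or monkey. Read-out is percent parent compound remaining at 30 min of incubation.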
On the technique in general: Microsomes from liver hold many membrane-bound enzymes, among them those of drug oxidation.

Data set [3] can be described thus: Metabolic stability in rat liver microsomes assessed as parent compound remaining after 30 mins. Format: ADME, Microsome. The settings on record: read-out: Stability. The method, boiled down: as §1
For a further data set, the species on record is Rattus norvegicus. Kind of data set: Antithrombotic activity in rat assessed as platelet aggregation. It is filed as functional. The procedure, abridged: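 Functional EP3 antagonism measured in a rat platelet aggregation assay. Values reported as EC50 in nM.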
Data set [4] has as its target T1, Prostaglandin E2 receptor EP3 subtype. Kind of data set: Displacement of [3H]PGE2 from human EP3 receptor in buffer.
A short description of data set [5]: Metabolic stability in mouse liver microsomes assessed as parent compound remaining after 30 mins. The settings on record: read-out: Stability. It is filed as ADME, Microsome. The method, boiled down:
as §1

In the next data set the target is Cytochrome P450 3A4 (Homo sapiens, UniProt P08684). Kind of data set: Inhibition of human CYP3A4 using 7-benzyloxy-4-trifluoromethylcoumarin as substrate. It is filed as ADME. The method, boiled down:
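Inhibition of human CYP3A4 with 7-benzyloxy-4-trifluoromethylcoumarin (BFC) as substrate. Values given as IC50.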

Cytochrome P450 3A4, sequence (P08684 whole entry): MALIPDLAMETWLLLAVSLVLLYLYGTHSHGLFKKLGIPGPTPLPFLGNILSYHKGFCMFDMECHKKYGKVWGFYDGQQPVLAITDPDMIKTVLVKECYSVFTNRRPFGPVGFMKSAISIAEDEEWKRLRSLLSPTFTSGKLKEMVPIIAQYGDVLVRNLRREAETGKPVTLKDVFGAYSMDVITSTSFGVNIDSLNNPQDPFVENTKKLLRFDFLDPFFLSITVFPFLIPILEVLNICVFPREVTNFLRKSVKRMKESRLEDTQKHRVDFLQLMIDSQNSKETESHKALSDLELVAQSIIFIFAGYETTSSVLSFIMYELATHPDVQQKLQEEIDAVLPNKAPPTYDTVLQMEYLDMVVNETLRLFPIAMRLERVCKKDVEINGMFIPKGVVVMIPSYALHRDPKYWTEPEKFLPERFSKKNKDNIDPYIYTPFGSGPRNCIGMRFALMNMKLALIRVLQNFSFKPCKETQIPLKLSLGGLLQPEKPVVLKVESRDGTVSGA

The IC50 is the concentration at which inhibition is half-maximal. In general, EC50 refers to the concentration needed to bring the measured effect to its halfway point. In the case of `O=C(/C=C/c1cccc2c1N(Cc1ccc3ccccc3c1)C(=O)C2)NS(=O)(=O)c1cc(F)c(F)cc1F`, the IC50 was determined as 10.2 nM in data set [1] and 0.3 nM in data set [4]. In addition, the values for the remaining at 0.5 h in data set [2] and in data set [3] were 73.9% and 62.5%, respectively. Moreover, in the data set filed under Rattus norvegicus, the EC50 amounted to 1090 nM.
Take `O=C(/C=C/c1cccc2c1N(Cc1ccc3ccccc3c1)C(=O)C2)NS(=O)(=O)c1cccs1`: the IC50 in data set [4] was 23.6 nM.
Consider `CC1C(=O)N(Cc2ccc(Cl)cc2Cl)c2c(/C=C/C(=O)NS(=O)(=O)c3cccc(Cl)c3)cccc21` (stereo not drawn), for which the IC50 in data set [1] worked out at 6.8 nM; in data set [4], 0.5 nM. The results for the remaining at 0.5 h in data set [2], in data set [3] and in data set [5] were 49.5%, 23.6% and 7.26%, respectively.
For `O=C(/C=C/c1cccc2c1N(Cc1ccc3ccccc3c1)C(=O)C21OCCO1)NS(=O)(=O)c1cc(Cl)c(Cl)s1`, the values for the IC50 in data set [1] and in data set [4] were 82.4 nM and 7.9 nM, respectively.
With `CC1C(=O)N(Cc2ccc(Cl)cc2Cl)c2c(/C=C/C(=O)NS(=O)(=O)c3cc(Cl)c(Cl)s3)cccc21` (stereo not drawn), the IC50 in data set [1] was 23.9 nM; in data set [4], 3.4 nM. For the same compound, in the data set filed under Rattus norvegicus, the EC50 came to 47 nM.
`O=C(/C=C/c1cccc2c1N(Cc1ccc(F)c(F)c1)C(=O)C2(F)F)NS(=O)(=O)c1cc(F)c(F)cc1F`: the IC50 is 721 nM in data set [1], above 800 nM in the data set filed under Rattus norvegicus and 16.5 nM in data set [4]. For the same compound, at Cytochrome P450 3A4, the “inhibition (INH)” value is given as “Active”.
For the compound `O=C(/C=C/c1cccc2c1N(Cc1ccc3ccccc3c1)C(=O)C2=O)NS(=O)(=O)c1ccc(Cl)c(Cl)c1`, the IC50 was determined as 12.7 nM in data set [1] and 1 nM in data set [4].
Turning to `O=C(/C=C/c1cccc2c1N(Cc1ccc(F)c(F)c1)C(=O)C2(F)F)NS(=O)(=O)c1ccc(Cl)c(Cl)c1`, the “inhibition (INH)” value against Cytochrome P450 3A4 is “Active”. For the same compound, the IC50 in the data set listed under Rattus norvegicus is above 800 nM; in data set [4], 1.3 nM.
Consider `O=C(/C=C/c1cccc2c1N(Cc1ccc3ccccc3c1)C(=O)C2(CO)CO)NS(=O)(=O)c1cc(Cl)c(Cl)s1`, for which the values for the IC50 in data set [1] and in data set [4] were 243 nM and 2.3 nM, respectively.
On the same counts, the results for `O=C(/C=C/c1cccc2c1N(Cc1ccc3ccccc3c1)C(=O)C2=O)NS(=O)(=O)c1cc(F)c(F)cc1F` are 17.4 nM and 0.6 nM.
On the same counts, the results for `CC1C(=O)N(Cc2ccc(Cl)cc2Cl)c2c(/C=C/C(=O)NS(=O)(=O)c3cccs3)cccc21` (stereo not drawn) are 660 nM and 2.4 nM.
Consider `CC1C(=O)N(Cc2ccc3ccccc3c2)c2c(/C=C/C(=O)NS(=O)(=O)c3ccc(Cl)c(Cl)c3)cccc21` (stereo not drawn), for which the IC50 in data set [1] came to 4.1 nM; in data set [4] it was 0.6 nM. In addition, the remaining at 0.5 h in data set [2] amounted to 36.4%; in data set [3] it was 10.3%; in data set [5] it was 5.83%.
For the compound `O=C(/C=C/c1cccc2c1N(Cc1ccc3ccccc3c1)C(=O)C2)NS(=O)(=O)c1cccc(Cl)c1`, the IC50 in data set [1] was determined as 8.1 nM; in data set [4], 0.6 nM. For the same compound, the remaining at 0.5 h in data set [2] was 56.8%; in data set [3], 29.8%; in data set [5] it was 7.8%. For the same compound, the EC50 in the data set filed under Rattus norvegicus is 405 nM.
With `O=C(/C=C/c1cccc2c1N(Cc1ccc3ccccc3c1)C(=O)C2=O)NS(=O)(=O)c1cccs1`, the IC50 in data set [1] worked out at 260 nM; in data set [4], 13.7 nM.
Take `O=C(/C=C/c1cccc2c1N(Cc1ccc(F)c(F)c1)C(=O)C2)NS(=O)(=O)c1cc(Cl)c(Cl)s1`: the IC50 in data set [1] was found to be 55.4 nM; in data set [4], 0.4 nM.
On the same counts, the results for `O=C(/C=C/c1cccc2c1N(Cc1ccc(F)c(F)c1)C(=O)C2)NS(=O)(=O)c1ccc(F)c(F)c1` are 47.8 nM and 0.9 nM.
With `O=C(/C=C/c1cccc2c1N(Cc1ccc(Cl)cc1Cl)C(=O)C2)NS(=O)(=O)c1ccc(F)c(F)c1`, the figures for the IC50 in data set [1] and in data set [4] were 3.3 nM and 0.7 nM, respectively. Besides, the remaining at 0.5 h was found to be 54.3% in data set [2], 23.5% in data set [3] and 39.1% in data set [5]. In addition, in the data set listed under Rattus norvegicus, the EC50 amounted to 137 nM.
Take `O=C(/C=C/c1cccc2c1N(Cc1ccc(F)c(F)c1)C(=O)C2)NS(=O)(=O)c1cccc(Cl)c1`: the IC50 stood at 35.5 nM in data set [1] and 0.4 nM in data set [4].
On the same counts, the results for `O=C(/C=C/c1cccc2c1N(Cc1ccc3ccccc3c1)C(=O)C2=O)NS(=O)(=O)c1cc(Cl)c(Cl)s1` are 15 nM and 12.3 nM.
On the same counts, the results for `O=C(/C=C/c1cccc2c1N(Cc1ccc3ccccc3c1)C(=O)C2(CO)CO)NS(=O)(=O)c1ccc(F)c(F)c1` are 187 nM and 11.6 nM.
`O=C(/C=C/c1cccc2c1N(Cc1ccc(F)c(F)c1)C(=O)C2)NS(=O)(=O)c1cc(F)c(F)cc1F`: the figures for the IC50 in data set [1] and in data set [4] were 42 nM and 0.7 nM, respectively.
On to `O=C(/C=C/c1cccc2c1N(Cc1ccc3ccccc3c1)C(=O)C2)NS(=O)(=O)c1ccc(F)c(F)c1`, for which the figures for the IC50 in data set [1] and in data set [4] were 6.9 nM and 0.4 nM, respectively. The results for the remaining at 0.5 h in data set [2], in data set [3] and in data set [5] were 65.9%, 43% and 13.2%, respectively. Further, the EC50 in the data set filed under Rattus norvegicus came to 246 nM.
Take `O=C(/C=C/c1cccc2c1N(Cc1ccc3ccccc3c1)C(=O)C2)NS(=O)(=O)c1ccc(Cl)c(Cl)c1`: the IC50 in data set [1] was determined as 5.2 nM; in data set [4], 0.5 nM. Moreover, the values for the remaining at 0.5 h in data set [2], in data set [3] and in data set [5] were 66.5%, 46% and 15.7%, respectively.
Consider `CC1C(=O)N(Cc2ccc3ccccc3c2)c2c(/C=C/C(=O)NS(=O)(=O)c3ccc(F)c(F)c3)cccc21` (stereo not drawn), for which the IC50 in data set [1] stood at 20 nM; in data set [4], 0.6 nM.
Take `CC1C(=O)N(Cc2ccc(Cl)cc2Cl)c2c(/C=C/C(=O)NS(=O)(=O)c3ccc(F)c(F)c3)cccc21` (stereo not drawn): the IC50 worked out at 3.3 nM in data set [1] and 0.4 nM in data set [4]. For the same compound, the remaining at 0.5 h in data set [2] was 64.7%; in data set [3], 62.1%; in data set [5], 16%.
In the case of `CC1C(=O)N(Cc2ccc(F)c(F)c2)c2c(/C=C/C(=O)NS(=O)(=O)c3cc(F)c(F)cc3F)cccc21` (stereo not drawn), the IC50 in data set [1] was found to be 10.7 nM; in data set [4], 1.4 nM.
On the same counts, the results for `CC1C(=O)N(Cc2ccc(F)c(F)c2)c2c(/C=C/C(=O)NS(=O)(=O)c3ccc(Cl)c(Cl)c3)cccc21` (stereo not drawn) are 95.8 nM and 0.9 nM.
With `CC1C(=O)N(Cc2ccc(Cl)cc2Cl)c2c(/C=C/C(=O)NS(=O)(=O)c3cc(F)c(F)cc3F)cccc21` (stereo not drawn), the IC50 in data set [1] worked out at 4.3 nM; in data set [4], 0.5 nM. The remaining at 0.5 h was 48.4% in data set [2], 22.4% in data set [3] and 4.85% in data set [5].
Consider `O=C(/C=C/c1cccc2c1N(Cc1ccc3ccccc3c1)C(=O)C2=O)NS(=O)(=O)c1ccc(F)cc1`, for which the IC50 in data set [1] was 33.9 nM; in data set [4], 1.6 nM.
Regarding `O=C(/C=C/c1cccc2c1N(Cc1ccc(F)c(F)c1)C(=O)C2)NS(=O)(=O)c1ccc(Cl)c(Cl)c1`, the values for the IC50 in data set [1] and in data set [4] were 55.4 nM and 0.3 nM, respectively.
On to `O=C(/C=C/c1cccc2c1N(Cc1ccc(Cl)cc1Cl)C(=O)C2)NS(=O)(=O)c1cccc(Cl)c1`, for which the IC50 is 9.4 nM in data set [1] and 0.5 nM in data set [4]. For the same compound, the results for the remaining at 0.5 h in data set [2], in data set [3] and in data set [5] were 50.4%, 21% and 33.9%, respectively. In addition, the EC50 in the data set listed under Rattus norvegicus was 290 nM.
On to `O=C(/C=C/c1cccc2c1N(Cc1ccc(Cl)cc1Cl)C(=O)C2)NS(=O)(=O)c1cc(F)c(F)cc1F`, for which the results for the IC50 in data set [1] and in data set [4] were 4.4 nM and 0.2 nM, respectively. For the same compound, the remaining at 0.5 h in data set [2] was determined as 61.6%; in data set [3], 50.6%; in data set [5], 70.1%. Further, the EC50 in the data set listed under Rattus norvegicus amounted to 361 nM.
As to `CC1C(=O)N(Cc2ccc3ccccc3c2)c2c(/C=C/C(=O)NS(=O)(=O)c3cccc(Cl)c3)cccc21` (stereo not drawn), the values for the IC50 in data set [1] and in data set [4] were 2.8 nM and 0.4 nM, respectively. Also, the remaining at 0.5 h is 24.8% in data set [2], 13.1% in data set [3] and 5.63% in data set [5].
For the compound `CC1C(=O)N(Cc2ccc3ccccc3c2)c2c(/C=C/C(=O)NS(=O)(=O)c3cc(F)c(F)cc3F)cccc21` (stereo not drawn), the values for the IC50 in data set [1] and in data set [4] were 5.4 nM and 0.3 nM, respectively. Moreover, the results for the remaining at 0.5 h in data set [2], in data set [3] and in data set [5] were 13.7%, 17.6% and 5.1%, respectively. For the same compound, the EC50 in the data set listed under Rattus norvegicus stood at 19 nM.
With `O=C(/C=C/c1cccc2c1N(Cc1ccc(Cl)cc1Cl)C(=O)C2)NS(=O)(=O)c1ccc(Cl)c(Cl)c1`, the IC50 in data set [1] was 3.3 nM; in data set [4], 1.2 nM. Also, the remaining at 0.5 h in data set [2] was determined as 53.3%; in data set [3], 26.8%; in data set [5], 56.1%. Moreover, in the data set filed under Rattus norvegicus, the EC50 is 316 nM.
Regarding `CC1C(=O)N(Cc2ccc(F)c(F)c2)c2c(/C=C/C(=O)NS(=O)(=O)c3cccc(Cl)c3)cccc21` (stereo not drawn), the IC50 was found to be 39 nM in data set [1] and 4 nM in data set [4].
On the same counts, the results for `O=C(/C=C/c1cccc2c1N(Cc1ccc(Cl)cc1Cl)C(=O)C2=O)NS(=O)(=O)c1cc(Cl)c(Cl)s1` are 136 nM and 6.5 nM.
On the same counts, the results for `CC1C(=O)N(Cc2ccc(Cl)cc2Cl)c2c(/C=C/C(=O)NS(=O)(=O)c3ccc(Cl)c(Cl)c3)cccc21` (stereo not drawn) are 9.8 nM and 0.9 nM.
